Results taken from ChEMBL document CHEMBL4145449, “Synthesis and biological evaluation of novel thiazole- VX-809 hybrid derivatives as F508del correctors by QSAR-based filtering tools” (Eur J Med Chem, 2018).
Calls of active or inactive are those of the source. The calls are words filed in the database; no cut-off is given here.

How the values were obtained:
Assay type in all cases: cell-based
[1] = biological target: Cystic fibrosis transmembrane conductance regulator (Homo sapiens, UniProt P13569, F508DEL); assay: Corrector activity at CFTR F508-del mutant (unknown origin) expressed in human CFBE41o cells harboring HS-YFP preincubated for 24 hrs followed by forskolin/genistein stimulation for 30 mins by fluorescence assay
[2] = test system: Cystic fibrosis transmembrane conductance regulator (Homo sapiens), P13569 [F508del]; assay: Potentiator activity at CFTR F508-del mutant (unknown origin) expressed in human CFBE41o cells harboring HS-YFP assessed as increase in forskolin-stimulated aninon permeability up to 25 uM after 30 mins by fluorescence assay
Summary of the method: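 F508del-CFTR/HS-YFP CFBE41o- cells were rescued by 24 h incubation at 27 °C, then exposed 30 min to forskolin (20 μM) plus test compound in PBS. Iodide added to final 100 mM; HS-YFP quenching rate (initial slope dF/dt) from exponential fit of final 10 s, normalized to initial background-subtracted fluorescence; compared with forskolin alone.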

[3] = test system: Cystic fibrosis transmembrane conductance regulator (Homo sapiens), P13569 [F508del]; assay: Synergistic corrector activity at CFTR F508-del mutant (unknown origin) expressed in human CFBE41o cells harboring HS-YFP preincubated for 24 hrs followed by forskolin/genistein stimulation for 30 mins in presence of VX-809 by fluorescence assay
Summary of the method: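 CFBE41o- cells co-expressing F508del-CFTR and HS-YFP treated 24 h with compound (2, 10 or 25 μM) together with VX-809 (1 μM), then stimulated 30 min at 37 °C with forskolin (20 μM) and genistein (50 μM). Iodide influx (final 100 mM) measured as HS-YFP quenching rate.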

Sequence of Cystic fibrosis transmembrane conductance regulator (Homo sapiens), P13569 [F508del] (P13569 as listed by the source): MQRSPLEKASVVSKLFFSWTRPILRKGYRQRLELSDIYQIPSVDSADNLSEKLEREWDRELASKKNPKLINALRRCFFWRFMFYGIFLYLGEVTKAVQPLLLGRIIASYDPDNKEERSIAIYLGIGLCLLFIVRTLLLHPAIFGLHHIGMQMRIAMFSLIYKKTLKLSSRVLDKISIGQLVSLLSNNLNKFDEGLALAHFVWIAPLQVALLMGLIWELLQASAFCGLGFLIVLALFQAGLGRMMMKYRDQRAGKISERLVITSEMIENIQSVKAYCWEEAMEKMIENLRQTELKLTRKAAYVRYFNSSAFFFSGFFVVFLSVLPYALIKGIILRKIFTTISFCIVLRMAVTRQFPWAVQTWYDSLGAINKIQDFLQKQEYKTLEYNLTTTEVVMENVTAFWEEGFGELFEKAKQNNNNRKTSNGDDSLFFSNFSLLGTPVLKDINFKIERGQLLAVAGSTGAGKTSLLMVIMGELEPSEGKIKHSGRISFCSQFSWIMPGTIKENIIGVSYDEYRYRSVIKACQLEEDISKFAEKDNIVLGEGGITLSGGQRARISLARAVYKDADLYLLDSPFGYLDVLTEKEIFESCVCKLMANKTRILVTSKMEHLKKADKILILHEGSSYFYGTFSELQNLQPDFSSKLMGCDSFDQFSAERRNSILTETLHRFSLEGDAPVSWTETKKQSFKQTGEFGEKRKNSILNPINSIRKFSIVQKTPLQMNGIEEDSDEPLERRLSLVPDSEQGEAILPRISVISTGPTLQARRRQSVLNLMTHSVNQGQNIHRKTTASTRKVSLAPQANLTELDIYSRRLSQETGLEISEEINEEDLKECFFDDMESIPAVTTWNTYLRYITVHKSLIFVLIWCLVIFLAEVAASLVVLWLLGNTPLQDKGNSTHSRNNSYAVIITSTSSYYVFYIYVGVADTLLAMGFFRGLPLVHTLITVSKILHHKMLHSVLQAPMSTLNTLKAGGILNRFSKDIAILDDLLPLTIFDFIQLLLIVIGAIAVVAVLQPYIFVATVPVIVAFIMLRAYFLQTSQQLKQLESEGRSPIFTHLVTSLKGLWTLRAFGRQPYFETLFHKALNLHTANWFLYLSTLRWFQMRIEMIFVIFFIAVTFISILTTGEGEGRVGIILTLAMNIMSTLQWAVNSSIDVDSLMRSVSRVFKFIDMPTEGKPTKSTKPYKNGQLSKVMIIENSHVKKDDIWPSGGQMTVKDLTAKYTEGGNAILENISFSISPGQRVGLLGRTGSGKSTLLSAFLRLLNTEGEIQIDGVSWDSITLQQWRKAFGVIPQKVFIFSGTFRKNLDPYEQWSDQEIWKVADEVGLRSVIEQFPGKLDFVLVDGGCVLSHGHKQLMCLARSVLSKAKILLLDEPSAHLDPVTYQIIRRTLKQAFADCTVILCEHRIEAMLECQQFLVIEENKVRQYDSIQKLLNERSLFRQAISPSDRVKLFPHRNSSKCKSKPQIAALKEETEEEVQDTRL
Sequence of Cystic fibrosis transmembrane conductance regulator (P13569 as listed by the source): as above

SMILES | EC50 ([1]; read-out: pEC50 (converted)) | Activity [2] | EC50 ([1]; read-out: EC50) | Activity [3]
COc1cccc(C(=O)N2CCN(c3nc4cc(C)cc(C)c4cc3C#N)CC2)c1 | 100 µM | – | – | –
COc1ccccc1C(=O)N1CCN(c2nc3cc(C)cc(C)c3cc2C#N)CC1 | 100 µM | – | – | –
CCN(C(C)=O)C1CCN(c2nc(-c3ccccn3)nc3c2CN(Cc2ccc(Cl)cc2)CC3)C1 (configuration not stated) | 100 µM | – | – | –
CN(C)CCN1CCN(c2nc(-c3ccncc3)nc3c2CN(Cc2ccccc2)CC3)CC1 | 100 µM | – | – | –
O=C(Nc1nc(-c2cccc(Cl)c2)cs1)C1(c2ccc3c(c2)OCO3)CC1 | – | inactive | 8.2 µM | inactive
O=C(O)c1ccc(-c2csc(NC(=O)C3(c4ccc5c(c4)OCO5)CC3)n2)cc1 | > 5.01 µM | inactive | > 5 µM | inactive
Cc1sc(NC(=O)C2(c3ccc4c(c3)OCO4)CC2)nc1-c1ccc(Br)cc1 | – | inactive | 1.9 µM | inactive
Cc1sc(NC(=O)C2(c3ccc4c(c3)OCO4)CC2)nc1-c1ccc(Cl)cc1 | – | inactive | 2.9 µM | inactive
COc1ccc(NC(=O)c2cc(-c3sc(NC(=O)C(C)(C)C)nc3C)n(-c3ccc(Br)cc3)n2)cc1 | 3.39 µM | – | – | –
COc1ccc(Cl)cc1Cc1cc(-c2sc(NC(=O)C(C)(C)C)nc2C)nn1C(=O)NCCO | 3.02 µM | – | – | –
Cc1sc(NC(=O)C2(c3ccc4c(c3)OCO4)CC2)nc1-c1ccc(O)cc1 | – | inactive | 3.9 µM | inactive
CN(C)CCN1CCN(c2nc(-c3ccccn3)nc3c2CN(S(=O)(=O)c2ccccc2)CC3)CC1 | 100 µM | – | – | –
Fc1ccc(CN2CCc3nc(-c4ccccn4)nc(NCCCN4CCCC4)c3C2)cc1 | 0.2 µM | – | – | –
CC(=O)Nc1ccc(-c2csc(NC(=O)C3(c4ccc5c(c4)OCO5)CC3)n2)cc1 | > 5.01 µM | inactive | > 5 µM | inactive
Cc1sc(NC(=O)C2(c3ccc4c(c3)OC(F)(F)O4)CC2)nc1-c1ccc(Br)cc1 | – | inactive | 3.8 µM | inactive
NC(=O)CN1CCN(c2nc(-c3cccnc3)nc3c2CN(Cc2ccccc2)CC3)CC1 | 100 µM | – | – | –
Cc1cc(C)c2cc(C#N)c(NCCCNC(=O)c3ccncc3)nc2c1 | 13.2 µM | – | – | –
O=C(Nc1nc(-c2ccc(Cl)cc2)cs1)C1(c2ccc3c(c2)OCO3)CC1 | – | inactive | 2.9 µM | inactive
Cc1sc(NC(=O)C2(c3ccc4c(c3)OCO4)CC2)nc1-c1ccc(F)cc1 | – | inactive | 0.9 µM | inactive

SMILES | EC50 ([1]; read-out: pEC50 (converted)) | Activity [2] | EC50 ([1]; read-out: EC50) | Activity [3]
COc1ccc(CN2CCc3nc(-c4ccccn4)nc(N4CCN(CCN(C)C)CC4)c3C2)cc1 | 100 µM | – | – | –
COc1ccccc1C(=O)NCCCNc1nc2cc(C)cc(C)c2cc1C#N | > 100 µM | – | – | –
COc1ccc(C(=O)N2CCN(c3nc4cc(C)cc(C)c4cc3C#N)CC2)cc1 | 100 µM | – | – | –
CN1CCN(CCCNc2nc(-c3cccnc3)nc3c2CN(Cc2ccccc2)CC3)CC1 | > 100 µM | – | – | –
Cc1cc(C)c2cc(C#N)c(N3CCN(C(=O)c4cccnc4)CC3)nc2c1 | 100 µM | – | – | –
CN(C)CCN1CCN(c2nc(-c3ccccn3)nc3c2CN(Cc2ccc(F)cc2)CC3)CC1 | 100 µM | – | – | –
Cc1sc(NC(=O)C2(c3ccc4c(c3)OCO4)CC2)nc1-c1ccc(C(=O)O)cc1 | – | inactive | 2.9 µM | inactive
COc1ccc(NC(=O)n2nc(-c3sc(NC(=O)C(C)(C)C)nc3C)cc2Cc2cc(Cl)ccc2OC)cc1 | 1 µM | – | – | –
Cc1sc(NC(=O)C2(c3ccc4c(c3)OCO4)CC2)nc1-c1ccccc1 | – | inactive | 1.6 µM | inactive
O=C(Nc1nc(-c2ccc(O)cc2)cs1)C1(c2ccc3c(c2)OCO3)CC1 | – | inactive | 1.8 µM | inactive
Cc1sc(NC(=O)C2(c3ccc4c(c3)OCO4)CC2)nc1-c1cccc(Cl)c1 | – | inactive | 2.3 µM | inactive
Cc1nc(NC(=O)C(C)(C)C)sc1-c1cc(Cc2ccccc2)n(C(=O)NCc2ccccc2)n1 | 0.759 µM | – | – | –
CCOC(=O)c1sc(NC(=O)C2(c3ccc4c(c3)OCO4)CC2)nc1-c1cccc(Cl)c1 | – | inactive | 0.55 µM | inactive
O=C(Nc1nc(-c2ccc(Br)cc2)cs1)C1(c2ccc3c(c2)OCO3)CC1 | – | inactive | 4.9 µM | inactive
CCOC(=O)c1sc(NC(=O)C2(c3ccc4c(c3)OCO4)CC2)nc1-c1ccc(Br)cc1 | – | inactive | 0.3 µM | inactive
CN1CCN(CCCNc2nc(-c3ccncc3)nc3c2CN(Cc2ccccc2)CC3)CC1 | 100 µM | – | – | –
COc1ccc(Cl)cc1Cc1cc(-c2sc(NC(=O)C(C)(C)C)nc2C)nn1C(=O)N1CCOCC1 | 1 µM | – | – | –
CCOC(=O)n1nc(-c2sc(NC(=O)C(C)(C)C)nc2C)cc1Cc1ccccc1 | 8.51 µM | – | – | –
Cc1cc(C)c2cc(C#N)c(NCCCNC(=O)c3ccccn3)nc2c1 | 100 µM | – | – | –

SMILES | EC50 ([1]; read-out: pEC50 (converted)) | Activity [2] | EC50 ([1]; read-out: EC50) | Activity [3]
COc1ccc(Cl)cc1Nc1nc(-c2sc(NC(=O)C(C)(C)C)nc2C)cs1 | 0.708 µM | – | – | –
O=C(Nc1nc(-c2ccc(O)cc2)cs1)C1(c2ccc3c(c2)OC(F)(F)O3)CC1 | – | inactive | 1.7 µM | inactive
Cc1cc(C)c2cc(C#N)c(NCCNC(=O)c3ccccc3)nc2c1 | > 100 µM | – | – | –
C=CCc1cc(-c2sc(NC(=O)C(C)(C)C)nc2C)nn1C(=O)Nc1ccc(OC)cc1 | 0.933 µM | – | – | –
Cc1sc(NC(=O)C2(c3ccc4c(c3)OC(F)(F)O4)CC2)nc1-c1cccc(Cl)c1 | – | inactive | 5.4 µM | inactive
O=C(Nc1nc(-c2cccc(Cl)c2)cs1)C1(c2ccc3c(c2)OC(F)(F)O3)CC1 | – | inactive | – | inactive
CSc1cccc(NC(=O)C2(c3ccc4c(c3)OCO4)CC2)c1 | – | inactive | 8 µM | inactive
Cc1cc(C)c2cc(C#N)c(NCCNC(=O)c3ccccn3)nc2c1 | > 100 µM | – | – | –
CN(C)CCN1CCN(c2nc(-c3ccccn3)nc3c2CN(C(=O)c2ccccc2)CC3)CC1 | 100 µM | – | – | –
CCOC(=O)c1sc(NC(=O)C2(c3ccc4c(c3)OCO4)CC2)nc1-c1ccc(Cl)cc1 | – | inactive | 0.9 µM | inactive
NC(=O)C1CCN(c2nc(-c3cccnc3)nc3c2CN(Cc2ccccc2)CC3)CC1 | > 100 µM | – | – | –
Cc1cc(C)c2cc(C#N)c(N3CCN(C(=O)c4ccncc4)CC3)nc2c1 | 100 µM | – | – | –
C=CCc1cc(-c2sc(NC(=O)C(C)(C)C)nc2C)nn1C(=O)Nc1ccccc1 | 3.02 µM | – | – | –
CC(=O)NCCCNc1nc(-c2ccccn2)nc2c1CN(Cc1ccc(F)cc1)CC2 | 0.2 µM | – | – | –
O=C(Nc1nc(-c2cccc(O)c2)cs1)C1(c2ccc3c(c2)OC(F)(F)O3)CC1 | – | inactive | 1.3 µM | inactive
CC(=O)c1sc(NC(=O)C2(c3ccc4c(c3)OCO4)CC2)nc1C | – | inactive | – | inactive
CN(C)CCN1CCN(c2nc(-c3cccnc3)nc3c2CN(Cc2ccccc2)CC3)CC1 | > 100 µM | – | – | –
Cc1cc(C)c2cc(C#N)c(N3CCN(C(=O)c4ccccn4)CC3)nc2c1 | 100 µM | – | – | –
